Experimental data taken from ChEMBL document CHEMBL1135506, “Correlations between cytotoxicity and topography of some 2-arylidenebenzocycloalkanones determined by X-ray crystallography” (J Med Chem, 2002).

Experiments:
[1] = system: CCRF-CEM; experiment: Inhibitory concentration against CEM T-lymphocytes; assay type: functional, cell-based; settings: Homo sapiens
Summary of the method: (§1)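 Murine L1210 lymphoid leukemia cells, human Molt 4/C8 T-lymphocytes and human CEM T-lymphocytes were tested up to a maximum concentration of 500 µM, and the read-out was IC50 (µM).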

[2] = Inhibitory concentration against proliferation of human Molt 4/C8 cells; assay type: functional, cell-based; settings: Molt4/C8; summary of the method: as §1
[3] = system: L1210; experiment: Inhibitory activity against L1210 leukemia cells; assay type: functional, cell-based; settings: Mus musculus; summary of the method: as §1
[4] = system: P388; experiment: Inhibitory activity against Murine P388 cells; assay type: functional, cell-based; settings: Mus musculus
[5] = Partition coefficient (logP); assay type: physicochemical; settings: octanol/water
[6] = system: L1210; experiment: Effect on DNA biosyntheses in leukemia L1210 cells; assay type: functional, cell-based; settings: Mus musculus
Summary of the method: (§2)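 L1210 cells, ~2 × 10⁵ per well, were exposed to a range of concentrations together with 0.25 µCi of [methyl-³H]deoxythymidine (DNA), [5-³H]uridine (RNA) or [3,4-³H]leucine (protein). They were incubated 20 h at 37 °C. Radioactivity in the trichloroacetic acid-insoluble fraction was then counted by liquid scintillation.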

[7] = system: L1210; experiment: Effect on RNA biosyntheses in leukemia L1210 cells; assay type: functional, cell-based; settings: Mus musculus; summary of the method: as §2
[8] = system: L1210; experiment: Effect on proliferation of leukemia L1210 cells; assay type: functional, cell-based; settings: Mus musculus; summary of the method: as §1
[9] = system: L1210; experiment: Effect on protein biosyntheses in leukemia L1210 cells; assay type: functional, cell-based; settings: Mus musculus; summary of the method: as §2

IC50 [1] [µM]	IC50 [3] [µM]	IC50 [4] [µM]	logP [5]	IC50 [6] [µM]	IC50 [7] [µM]	IC50 [8] [µM]	IC50 [9] [µM]	SMILES	IC50 [2] [µM]
9.77	210	13.1	–	–	–	–	–	O=C1/C(=C/c2ccc(Cl)c(Cl)c2)CCc2ccccc21	28.6
37.6	214	28.7	–	–	–	–	–	COc1cccc(/C=C2\Cc3ccccc3C2=O)c1OC	53
407	> 500	14	5.65	–	–	–	–	O=C1/C(=C/c2ccc(Cl)cc2Cl)CCCc2ccccc21	> 500
28.9	46.1	18	4.69	–	–	–	–	COc1ccccc1/C=C1\CCCc2ccccc2C1=O	37.1
8.55	45.1	9.75	–	–	–	–	–	COc1cccc(/C=C/C(=O)c2ccccc2)c1	7.94
7.22	10.8	12.6	–	–	–	–	–	O=C1/C(=C/c2ccccc2[N+](=O)[O-])CCc2ccccc21	8.12
8.56	64.4	15.9	–	–	–	–	–	COc1ccccc1/C=C/C(=O)c1ccccc1	8.45
13.8	59.1	7.58	–	–	–	–	–	O=C(/C=C/c1ccc([N+](=O)[O-])cc1)c1ccccc1	8.32
3.53	7.61	0.74	–	14.7	11.7	7.61	17.2	O=C1/C(=C/c2ccccc2[N+](=O)[O-])Cc2ccccc21	2.54
397	> 500	25	–	–	–	–	–	O=C1/C(=C/c2ccc(Cl)c(Cl)c2)Cc2ccccc21	> 500
8.6	30.4	3.74	–	–	–	–	–	O=C(/C=C/c1ccccc1[N+](=O)[O-])c1ccccc1	8.38
28.7	38.2	12.3	–	–	–	–	–	COc1cccc(/C=C2\CCc3ccccc3C2=O)c1OC	41.3
20.8	22.8	21.8	–	–	–	–	–	O=C1/C(=C/c2ccccc2F)CCc2ccccc21	36
25.4	33.4	19.7	–	–	–	–	–	O=C1/C(=C/c2ccccc2Br)CCc2ccccc21	36.8
57	152	26.5	–	–	–	–	–	O=C1/C(=C/c2ccccc2Cl)Cc2ccccc21	128
58.2	170	28.4	–	407	292	170	167	COc1ccccc1/C=C1\Cc2ccccc2C1=O	308
16.2	47	36.5	4.07	–	–	–	–	O=C1/C(=C/c2ccccc2[N+](=O)[O-])CCCc2ccccc21	40
1.88	7.98	2.61	–	–	–	–	–	COc1ccc(/C=C2\CCc3ccccc3C2=O)c(OC)c1	1.69
8.73	34.4	17.2	–	–	–	–	–	O=C1/C(=C/c2ccc(Cl)cc2Cl)CCc2ccccc21	28.4
47.1	150	31.7	–	–	–	–	–	O=C1/C(=C/c2ccccc2F)Cc2ccccc21	54.2
8.8	30	17.5	–	–	–	–	–	O=C1/C(=C/c2ccccc2Cl)CCc2ccccc21	29.6
7.04	31.2	6.72	–	–	–	–	–	COc1cc(/C=C2\CCc3ccccc3C2=O)cc(OC)c1OC	8.28
12.6	40.5	17.5	–	–	–	–	–	COc1ccccc1/C=C1\CCc2ccccc2C1=O	31.3
18.4	42.3	12.7	5.04	–	–	–	–	O=C1/C(=C/c2ccccc2Cl)CCCc2ccccc21	37.1

Continued, compound first:

SMILES	IC50 [1] [µM]	IC50 [3] [µM]	IC50 [4] [µM]	logP [5]	IC50 [6] [µM]	IC50 [7] [µM]	IC50 [8] [µM]	IC50 [9] [µM]	IC50 [2] [µM]
Cc1ccccc1/C=C1\CCc2ccccc2C1=O	43.2	50.2	17.7	–	–	–	–	–	41.4
COc1ccc(/C=C2\Cc3ccccc3C2=O)c(OC)c1	87.1	14	13	–	–	–	–	–	48.5
O=C1/C(=C/c2ccccc2Br)Cc2ccccc21	46.8	64.2	> 50	–	–	–	–	–	95.4
COc1ccc(/C=C/C(=O)c2ccccc2)cc1 [4-METHOXY CHALCONE]	33.5	50.4	10.6	–	–	–	–	–	30
Cc1ccccc1/C=C1\CCCc2ccccc2C1=O	43.2	61.2	15.2	4.92	–	–	–	–	36.2
N[C@@H](Cc1ccc(N(CCCl)CCCl)cc1)C(=O)O	–	–	–	–	> 100	> 100	–	–	–
COc1ccc(/C=C2\CCc3ccccc3C2=O)cc1OC	8.56	42	5.69	–	–	–	–	–	11.6
Cc1ccccc1/C=C1\Cc2ccccc2C1=O	56.5	208	23.9	–	–	–	–	–	154
O=C1/C(=C/c2ccccc2F)CCCc2ccccc21	28.2	60.4	13.2	4.55	–	–	–	–	42.1
COc1cc(/C=C2\Cc3ccccc3C2=O)cc(OC)c1OC	> 500	> 500	> 50	–	–	–	–	–	> 500
COc1ccc(/C=C2\Cc3ccccc3C2=O)cc1OC	286	264	23.9	–	–	–	–	–	468
COc1cc(/C=C2\CCCc3ccccc3C2=O)cc(OC)c1OC	11.7	35.8	8.68	4.29	–	–	–	–	23.1
COc1cccc(/C=C2\CCCc3ccccc3C2=O)c1OC	142	> 500	8.58	4.54	–	–	–	–	> 500
O=C1/C(=C/c2ccc(Cl)c(Cl)c2)CCCc2ccccc21	11.8	45.7	12.2	5.71	–	–	–	–	18.2
O=C(/C=C/c1cccc([N+](=O)[O-])c1)c1ccccc1	8.9	82.9	15.3	–	–	–	–	–	8.53
COc1ccc(/C=C2\CCCc3ccccc3C2=O)cc1OC	28	> 100	8.19	4.13	–	–	–	–	> 20
O=C1/C(=C/c2ccc(Cl)cc2Cl)Cc2ccccc21	> 500	> 500	> 50	–	–	–	–	–	> 500
O=C1/C(=C/c2ccccc2Br)CCCc2ccccc21	32.1	37	19.8	5.04	–	–	–	–	38.4
COc1ccc(/C=C2\CCCc3ccccc3C2=O)c(OC)c1	48.4	12.4	7.82	5.01	–	–	–	–	71.4
